# The source made the active and inactive calls. No cut-off for these calls is given here.
# Assays:
# [1] = system: Aspergillus niger; test: Antifungal activity against Aspergillus niger assessed as radial growth at 7% after 48 hrs by poison food technique of Flack relative to control; assay type: functional
# [2] = system: Aspergillus niger; test: Antifungal activity against Aspergillus niger assessed as radial growth at 3% after 48 hrs by poison food technique of Flack relative to control; assay type: functional
# [3] = system: Trichoderma hamatum; test: Antifungal activity against Trichoderma hamatum assessed as radial growth at 0.5% after 24 hrs by poison food technique of Flack relative to control; assay type: functional
# [4] = system: Aspergillus niger; test: Antifungal activity against Aspergillus niger assessed as radial growth at 1% after 24 hrs by poison food technique of Flack relative to control; assay type: functional
# [5] = system: Trichoderma hamatum; test: Antifungal activity against Trichoderma hamatum assessed as radial growth at 7% after 48 hrs by poison food technique of Flack relative to control; assay type: functional
# Procedure, shortened: (§1)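 Acetone stock added to molten sterilized PDA to final 0.5–7%, plated in 90 mm dishes with compound-free plates as control. Each plate was inoculated with a 9 mm disc from a 4-day-old culture, incubated at 25 ± 1 °C, and colony diameter measured at 24 h intervals. % inhibition = (control − treatment)/control × 100; three replicates averaged.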
# [6] = system: Trichoderma koningii; test: Antifungal activity against Trichoderma koningii assessed as radial growth at 1% after 72 hrs by poison food technique of Flack relative to control; assay type: functional; procedure, shortened: as §1
# [7] = system: Trichoderma hamatum; test: Antifungal activity against Trichoderma hamatum assessed as radial growth at 7% after 24 hrs by poison food technique of Flack relative to control; assay type: functional; procedure, shortened: as §1
# [8] = system: Trichoderma hamatum; test: Antifungal activity against Trichoderma hamatum assessed as radial growth at 1% after 72 hrs by poison food technique of Flack relative to control; assay type: functional
# [9] = system: Trichoderma koningii; test: Antifungal activity against Trichoderma koningii; assay type: functional
# [10] = system: Trichoderma hamatum; test: Antifungal activity against Trichoderma hamatum assessed as radial growth at 3% after 72 hrs by poison food technique of Flack relative to control; assay type: functional
# [11] = system: Trichoderma hamatum; test: Antifungal activity against Trichoderma hamatum assessed as radial growth at 3% after 48 hrs by poison food technique of Flack relative to control; assay type: functional
# [12] = system: Trichoderma koningii; test: Antifungal activity against Trichoderma koningii assessed as radial growth at 0.5% after 48 hrs by poison food technique of Flack relative to control; assay type: functional; procedure, shortened: as §1
# [13] = system: Trichoderma koningii; test: Antifungal activity against Trichoderma koningii assessed as radial growth at 0.5% after 72 hrs by poison food technique of Flack relative to control; assay type: functional; procedure, shortened: as §1
# [14] = system: Aspergillus niger; test: Antifungal activity against Aspergillus niger assessed as radial growth at 1% after 48 hrs by poison food technique of Flack relative to control; assay type: functional
# [15] = system: Aspergillus niger; test: Antifungal activity against Aspergillus niger assessed as radial growth at 5% after 72 hrs by poison food technique of Flack relative to control; assay type: functional
# [16] = system: Trichoderma hamatum; test: Antifungal activity against Trichoderma hamatum assessed as radial growth at 3% after 24 hrs by poison food technique of Flack relative to control; assay type: functional
# [17] = system: Trichoderma koningii; test: Antifungal activity against Trichoderma koningii assessed as radial growth at 3% after 72 hrs by poison food technique of Flack relative to control; assay type: functional; procedure, shortened: as §1
# [18] = system: Aspergillus niger; test: Antifungal activity against Aspergillus niger assessed as radial growth at 7% after 72 hrs by poison food technique of Flack relative to control; assay type: functional
# [19] = system: Trichoderma koningii; test: Antifungal activity against Trichoderma koningii assessed as radial growth at 7% after 48 hrs by poison food technique of Flack relative to control; assay type: functional; procedure, shortened: as §1
# [20] = system: Trichoderma hamatum; test: Antifungal activity against Trichoderma hamatum assessed as radial growth at 1% after 24 hrs by poison food technique of Flack relative to control; assay type: functional
# [21] = system: Aspergillus niger; test: Antifungal activity against Aspergillus niger assessed as radial growth at 0.5% after 24 hrs by poison food technique of Flack relative to control; assay type: functional
# [22] = system: Aspergillus niger; test: Antifungal activity against Aspergillus niger assessed as radial growth at 5% after 48 hrs by poison food technique of Flack relative to control; assay type: functional
# [23] = system: Trichoderma hamatum; test: Antifungal activity against Trichoderma hamatum assessed as radial growth at 7% after 24 hrs by poison food technique of Flack; assay type: functional, organism-based
# Procedure, shortened: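 Poisoned-food method: acetone stock mixed into molten sterilized potato dextrose agar to final 0.5, 1, 3, 5 or 7%, poured into 90 mm plates. Plates were inoculated with a 9 mm mycelial disc from a 4-day-old pure culture and incubated at 25 ± 1 °C. Colony diameter (mm) was read every 24 h; mean of three replicates.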
# [24] = system: Aspergillus niger; test: Antifungal activity against Aspergillus niger assessed as radial growth at 3% after 24 hrs by poison food technique of Flack relative to control; assay type: functional
# [25] = system: Trichoderma koningii; test: Antifungal activity against Trichoderma koningii assessed as radial growth at 5% after 72 hrs by poison food technique of Flack relative to control; assay type: functional; procedure, shortened: as §1
# [26] = system: Trichoderma hamatum; test: Antifungal activity against Trichoderma hamatum assessed as radial growth at 5% after 48 hrs by poison food technique of Flack relative to control; assay type: functional; procedure, shortened: as §1
# [27] = system: Aspergillus niger; test: Antifungal activity against Aspergillus niger assessed as radial growth at 3% after 72 hrs by poison food technique of Flack relative to control; assay type: functional
# [28] = system: Aspergillus niger; test: Antifungal activity against Aspergillus niger assessed as radial growth at 1% after 72 hrs by poison food technique of Flack relative to control; assay type: functional
# [29] = system: Trichoderma koningii; test: Antifungal activity against Trichoderma koningii assessed as radial growth at 3% after 48 hrs by poison food technique of Flack relative to control; assay type: functional; procedure, shortened: as §1
# [30] = system: Trichoderma koningii; test: Antifungal activity against Trichoderma koningii assessed as radial growth at 3% after 24 hrs by poison food technique of Flack relative to control; assay type: functional; procedure, shortened: as §1
# [31] = system: Trichoderma hamatum; test: Antifungal activity against Trichoderma hamatum assessed as radial growth at 0.5% after 72 hrs by poison food technique of Flack relative to control; assay type: functional
# [32] = system: Trichoderma koningii; test: Antifungal activity against Trichoderma koningii assessed as radial growth at 5% after 48 hrs by poison food technique of Flack relative to control; assay type: functional; procedure, shortened: as §1
# [33] = system: Trichoderma hamatum; test: Antifungal activity against Trichoderma hamatum assessed as radial growth at 0.5% after 48 hrs by poison food technique of Flack relative to control; assay type: functional
# [34] = system: Aspergillus niger; test: Antifungal activity against Aspergillus niger assessed as radial growth at 0.5% after 72 hrs by poison food technique of Flack relative to control; assay type: functional
# [35] = system: Aspergillus niger; test: Antifungal activity against Aspergillus niger assessed as radial growth at 7% after 24 hrs by poison food technique of Flack relative to control; assay type: functional
# [36] = system: Trichoderma hamatum; test: Antifungal activity against Trichoderma hamatum; assay type: functional
# [37] = system: Trichoderma koningii; test: Antifungal activity against Trichoderma koningii assessed as radial growth at 1% after 24 hrs by poison food technique of Flack relative to control; assay type: functional; procedure, shortened: as §1
# [38] = system: Trichoderma koningii; test: Antifungal activity against Trichoderma koningii assessed as radial growth at 0.5% after 24 hrs by poison food technique of Flack relative to control; assay type: functional; procedure, shortened: as §1
# [39] = system: Trichoderma koningii; test: Antifungal activity against Trichoderma koningii assessed as radial growth at 1% after 48 hrs by poison food technique of Flack relative to control; assay type: functional; procedure, shortened: as §1
# [40] = system: Trichoderma hamatum; test: Antifungal activity against Trichoderma hamatum assessed as radial growth at 1% after 48 hrs by poison food technique of Flack relative to control; assay type: functional
# [41] = system: Trichoderma hamatum; test: Antifungal activity against Trichoderma hamatum assessed as radial growth at 5% after 24 hrs by poison food technique of Flack relative to control; assay type: functional; procedure, shortened: as §1
# [42] = system: Trichoderma koningii; test: Antifungal activity against Trichoderma koningii assessed as radial growth at 5% after 24 hrs by poison food technique of Flack relative to control; assay type: functional; procedure, shortened: as §1
# [43] = system: Trichoderma koningii; test: Antifungal activity against Trichoderma koningii assessed as radial growth at 7% after 72 hrs by poison food technique of Flack relative to control; assay type: functional; procedure, shortened: as §1
# [44] = system: Trichoderma hamatum; test: Antifungal activity against Trichoderma hamatum assessed as radial growth at 7% after 72 hrs by poison food technique of Flack relative to control; assay type: functional; procedure, shortened: as §1
structure (smiles),measurement,setting,value
CCOC(=O)C1=C(C)NC(=S)NC1c1ccc(N(C)C)cc1 (stereo not drawn),inhibition (INH),[1],100%
same,inhibition (INH),[2],40%
same,inhibition (INH),[3],8.92%
same,inhibition (INH),[4],13.6%
same,inhibition (INH),[5],100%
same,inhibition (INH),[6],0%
same,inhibition (INH),[7],100%
same,inhibition (INH),[8],13.9%
same,MIC,[9],0.025 µg/mL
same,inhibition (INH),[10],40.39%
same,inhibition (INH),[11],74.44%
same,inhibition (INH),[12],0%
same,inhibition (INH),[13],0%
same,inhibition (INH),[14],0%
same,inhibition (INH),[15],78.39%
same,inhibition (INH),[16],75%
same,inhibition (INH),[17],15.77%
same,inhibition (INH),[18],100%
same,inhibition (INH),[19],95.31%
same,inhibition (INH),[20],21.42%
same,inhibition (INH),[21],0%
same,inhibition (INH),[22],100%
same,Activity,[23],Active
same,inhibition (INH),[24],30%
same,inhibition (INH),[25],88.29%
same,inhibition (INH),[26],100%
same,inhibition (INH),[27],51.98%
same,inhibition (INH),[28],0%
same,inhibition (INH),[29],18.75%
same,inhibition (INH),[30],41.69%
same,inhibition (INH),[31],8.39%
same,inhibition (INH),[32],86.21%
same,inhibition (INH),[33],5.25%
same,inhibition (INH),[34],0%
same,inhibition (INH),[35],100%
same,MIC,[36],0.025 µg/mL
same,inhibition (INH),[37],3.84%
same,inhibition (INH),[38],0%
same,inhibition (INH),[39],0%
same,inhibition (INH),[40],12.4%
same,inhibition (INH),[41],100%
same,inhibition (INH),[42],92.3%
same,inhibition (INH),[43],91.1%
same,inhibition (INH),[44],97.57%
CCOC(=O)C1=C(C)NC(=S)NC1c1ccccc1O (stereo not drawn),inhibition (INH),[1],61.83%
same,inhibition (INH),[2],38.16%
same,inhibition (INH),[3],26.41%
same,inhibition (INH),[4],20.12%
same,inhibition (INH),[5],100%
same,inhibition (INH),[6],14.37%
same,inhibition (INH),[7],100%
same,inhibition (INH),[8],38.22%
same,MIC,[9],0.025 µg/mL
same,inhibition (INH),[10],76.44%
same,inhibition (INH),[11],80.94%
same,inhibition (INH),[12],0%
same,inhibition (INH),[13],0%
same,inhibition (INH),[14],0%
same,inhibition (INH),[15],31.92%
same,inhibition (INH),[16],81.13%
same,inhibition (INH),[17],32.71%
same,inhibition (INH),[18],36.14%
same,inhibition (INH),[19],93.75%
same,inhibition (INH),[20],49.73%
same,inhibition (INH),[21],0%
same,inhibition (INH),[22],50%
same,Activity,[23],Active
same,inhibition (INH),[24],54.95%
same,inhibition (INH),[25],88.33%
same,inhibition (INH),[26],100%
same,inhibition (INH),[27],23.37%
same,inhibition (INH),[28],0%
same,inhibition (INH),[29],4.18%
same,inhibition (INH),[30],50.39%
same,inhibition (INH),[31],0%
same,inhibition (INH),[32],91.4%
same,inhibition (INH),[33],6.18%
same,inhibition (INH),[34],0%
same,inhibition (INH),[35],62.46%
same,MIC,[36],0.025 µg/mL
same,inhibition (INH),[37],12.35%
same,inhibition (INH),[38],0%
same,inhibition (INH),[39],0%
same,inhibition (INH),[40],51.46%
same,inhibition (INH),[41],100%
same,inhibition (INH),[42],100%
same,inhibition (INH),[43],91.05%
same,inhibition (INH),[44],98.35%
